Measurements published in ChEMBL document CHEMBL1153729, “Structurally diverse limonoids from the fruits of Swietenia mahagoni” (2009).
Values after ≈ are worked out from the molar mass of the structure shown. Active and inactive are the calls of the source. The rule behind the calls is not given here.

Assays:
Shigella flexneri = experiment: Antibacterial activity against Shigella flexneri ATCC 12022 after 18 hrs; format: functional, organism-based
How it was run: (§1)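 Bacterial cells suspended in Mueller-Hinton broth at a final density of […]. Incubated aerobically with compounds in DMSO at 37 °C for 18 h, alongside DMSO-only blank cultures and an ofloxacin positive control. MIC taken as the lowest concentration giving complete inhibition of visible growth.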

Escherichia coli = experiment: Antibacterial activity against Escherichia coli ATCC 25922 after 18 hrs; format: functional, organism-based; how it was run: as §1
Bacillus subtilis = experiment: Antibacterial activity against Bacillus subtilis ATCC 6633 after 18 hrs; format: functional, organism-based; how it was run: as §1
Saccharomyces = experiment: Antifungal activity against Saccharomyces sake ATCC 26421 after 48 hrs; format: functional, organism-based
How it was run: (§2)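 Fungi grown in Sabouraud dextrose broth with compounds for 48 h at 37 °C. Blank cultures received a limited amount of DMSO. Amphotericin B, dissolved in DMSO, served as the positive control.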

[1] = test system: Staphylococcus epidermidis; experiment: Antibacterial activity against Staphylococcus epidermidis ATCC 12228 after 18 hrs; format: functional, organism-based; how it was run: as §1
Candida albicans = experiment: Antifungal activity against Candida albicans ATCC 1600 after 48 hrs; format: functional, organism-based; how it was run: as §2
Kocuria rhizophila = experiment: Antibacterial activity against Micrococcus luteus ATCC 9341 after 18 hrs; format: functional; conditions: for Activity: DC2201; how it was run: as §1
Staphylococcus aureus = experiment: Antibacterial activity against Staphylococcus aureus ATCC 25923 after 18 hrs; format: functional, organism-based; how it was run: as §1
Pseudomonas aeruginosa = experiment: Antibacterial activity against Pseudomonas aeruginosa ATCC 14502 after 18 hrs; format: functional, organism-based; how it was run: as §1
Nannizzia gypsea = experiment: Antifungal activity against Microsporum gypseum ATCC 14683 after 48 hrs; format: functional, organism-based; how it was run: as §2
Trichophyton rubrum = experiment: Antifungal activity against Trichophyton rubrum ATCC 10218 after 48 hrs; format: functional, organism-based; how it was run: as §2

| MIC (Kocuria rhizophila; DC2201, 18 h) [µg/mL] | Structure (SMILES) | Activity (Shigella flexneri) | Activity (Escherichia coli) | Activity (Bacillus subtilis) | Activity (Saccharomyces) | Activity [1] | Activity (Candida albicans) | Activity (Kocuria rhizophila) | Activity (Staphylococcus aureus) | Activity (Pseudomonas aeruginosa) | Activity (Nannizzia gypsea) | Activity (Trichophyton rubrum) |
| --- | --- | --- | --- | --- | --- | --- | --- | --- | --- | --- | --- | --- |
|  | C=C1[C@@H]2CC[C@@]3(C)[C@H](c4ccoc4)OC(=O)C[C@]13O[C@H]1CC(=O)C(C)(C)[C@H](C(O)C(=O)OC)[C@]12C (some centres not stated) | inactive | inactive | inactive | inactive | inactive | inactive | inactive | inactive | inactive | inactive | inactive |
|  | CC(=O)O[C@H]1C[C@@H](OC(C)=O)C(C)(C)[C@@H]2C[C@@H](OC(C)=O)[C@]3(C)[C@H](CC[C@@]4(C)[C@H](c5ccoc5)OC(=O)[C@H]5O[C@@]534)[C@@]12C | inactive | inactive | inactive | inactive | inactive | inactive | inactive | inactive | inactive | inactive | inactive |
| 50 (≈ 89.8 µM) | COC(=O)C[C@H]1C(C)(C)[C@H](OC(=O)C(C)C)[C@]2(O)CC3=C4CC(=O)O[C@@H](c5ccoc5)[C@]4(C)CC[C@@H]3[C@@]1(C)C2=O | inactive | inactive | inactive | inactive | inactive | inactive |  | inactive | inactive | inactive | inactive |
|  | COC(=O)C[C@H]1C(C)(C)[C@H](OC(C)=O)[C@]2(OC(C)=O)C=C3[C@H]([C@H](OC(C)=O)C[C@]4(C)[C@H]3CC(=O)O[C@H]4c3ccoc3)[C@@]1(C)C2=O | inactive | inactive | inactive | inactive | inactive | inactive | inactive | inactive | inactive | inactive | inactive |
|  | CC(=O)O[C@@H]1C[C@H](O)[C@]2(C)[C@H]3CC[C@@]4(C)[C@H](c5ccoc5)OC(=O)[C@H]5O[C@]54[C@]3(C)[C@H](OC(C)=O)C[C@H]2C1(C)C | inactive | inactive | inactive | inactive | inactive | inactive | inactive | inactive | inactive | inactive | inactive |
|  | COC(=O)C[C@H]1C(C)(C)[C@H](O)[C@@H]2C=C3[C@H]([C@H](OC(C)=O)C[C@]4(C)[C@H]3CC(=O)O[C@H]4c3ccoc3)[C@@]1(C)C2=O | inactive | inactive | inactive | inactive | inactive | inactive | inactive | inactive | inactive | inactive | inactive |
|  | COC(=O)C[C@H]1C(C)(C)[C@@H](OC(C)=O)[C@@H]2CC3=C4CC(=O)O[C@@H](c5ccoc5)[C@]4(C)CC[C@@H]3[C@@]1(C)C2=O | inactive | inactive | inactive | inactive | inactive | inactive | inactive | inactive | inactive | inactive | inactive |
|  | C=C1[C@@H]2CC[C@@]3(C)[C@H](c4ccoc4)OC(=O)C[C@]13O[C@H]1CC(=O)C(C)(C)[C@H](CC(=O)OC)[C@]12C | inactive | inactive | inactive | inactive | inactive | inactive | inactive | inactive | inactive | inactive | inactive |
|  | C=C1C2=CC(=O)O[C@@H](c3ccoc3)[C@]2(C)CC[C@@H]1[C@@]1(C)[C@@H](O)CC(=O)C(C)(C)[C@@H]1CC(=O)OC | inactive | inactive | inactive | inactive | inactive | inactive | inactive | inactive | inactive | inactive | inactive |
|  | COC(=O)C[C@H]1C(C)(C)[C@H](OC(C)=O)[C@]2(O)CC3=C4[C@@H](O)C(=O)O[C@@H](c5ccoc5)[C@]4(C)CC[C@@H]3[C@@]1(C)C2=O | inactive | inactive | inactive | inactive | inactive | inactive | inactive | inactive | inactive | inactive | inactive |
|  | CC1(C)C(=O)C=C[C@]2(C)[C@H]3CC[C@@]4(C)[C@H](c5ccoc5)OC(=O)[C@H]5O[C@]54[C@]3(C)C(=O)C[C@@H]12 | inactive | inactive | inactive | inactive | inactive | inactive | inactive | inactive | inactive | inactive | inactive |
|  | C/C=C(\C)C(=O)O[C@H]1C(C)(C)[C@H](CC(=O)OC)[C@]2(C)C(=O)[C@@]1(O)C=C1C3=CC(=O)O[C@@H](c4ccoc4)[C@]3(C)CC[C@@H]12 | inactive | inactive | inactive | inactive | inactive | inactive | inactive | inactive | inactive | inactive | inactive |
